Many of the other results were omitted from the sample, so hits are more common in it than they were.
UPR CHOP act: activators of apoptotic CHOP UPR arm, primary screen, cell-based, CHO-CHOP luciferase reporter, luminescence, uHTS. UPR activation; percent of tunicamycin response over DMSO baseline. activation, % at 10 µM. actives 0.34% (n = 330,000). AID 449763, 2010;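 active means at 10 µM dose, activation of 40% or more, normalized to positive control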;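 further: 100% = tunicamycin at 10 µg/mL and 0% = DMSO alone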
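Dosing – one dose, 10 µM in 0.5% DMSO · System – CHO-CHOP cells, stable luciferase reporter of PERK-eIF2a-CHOP signalling · Input – 500 cells/well · Control set – tunicamycin 10 µg/mL final as positive, DMSO-only wells as negative · Timing – 6 h compound treatment, 37 °C · Measure – % activation vs tunicamycin · Technique – luminescence read with Steady-Glo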
UPR XBP1 act: activators of adaptive XBP1 UPR arm, primary screen, cell-based, CHO-XBP1 luciferase reporter, luminescence, uHTS. IRE1-XBP1 UPR activation; percent of tunicamycin response, DMSO as zero. activation, % at 20 µM. actives 0.33% (n = 330,000);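 active means versus positive control, 20 µM dose yields 30% or more activation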;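 further: 100% = tunicamycin at 10 µg/mL and 0% = DMSO only wells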
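Material: CHO cell line with stable XBP1 luciferase reporter; buffer or medium: F12 medium containing 10% fetal bovine serum; compound: single point, 20 µM final compound, 1% DMSO; incubation: 6 h treatment, 37 °C; measured by: glow luminescence from Steady-Glo reagent; evaluation: activation, % of tunicamycin; control set: tunicamycin high, DMSO low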
Dynein cargo inh: inhibitors of GR-EGFP nuclear translocation, primary screen, dynein cargo transport inhibitor project, imaging, high-content, 3617.4 mouse cells; test concentration mostly 20 µM; stimulated with dexamethasone, 1 µM; stronger effect = lower value; z-score, hits read low; actives 0.47% (n = 220,000); AID 1381, 2008;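 active means plate z-score of nuclear minus cytoplasmic receptor signal below a set negative limit, without overly bright fluorescence or cell loss, cut at about -3.5 in these data, passing the limit was not always enough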;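 further: z-score of nuclear minus cytoplasmic ring GR-EGFP intensity difference per well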
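Medium: Induction medium lacking tetracycline, stripped serum | Probe or stimulus: 1.0 µM final dexamethasone stimulus | Schedule: 48 h induction, then 1 h compound, then 30 min agonist, 37 °C | Signal: Automated 10x imaging of fixed Hoechst-stained cells | Evaluation: Per-cell GR-EGFP intensity, nucleus versus surrounding cytoplasmic ring, well-averaged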
T cruzi repl: inhibitors of intracellular T. cruzi growth, primary screen, luminescence, NIH3T3 host cells; T. cruzi beta-gal in NIH3T3, 90 h; inhibition, % (no concentration beside the values); actives 1.4% (n = 300,000);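 active means mean inhibition across valid replicates above about 55%, limit read from the data; inconclusive means mean below that limit but half or more replicates reach it; inactive means mean below it, under half of replicates reach it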;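 further: signal also drops with host cell toxicity which is not excluded here; 0% = plate median of DMSO wells and 100% = zero luminescence signal; higher percent means less beta-gal luminescence so fewer parasites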
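Read-out: Parasite load inhibition, % | Test system: Mouse NIH/3T3 fibroblasts infected with β-gal-expressing T. cruzi Tulahuen C4 | Amount: 5,000 cells/well | Medium: DMEM, 2% fetal bovine serum | Signal: GalScreen β-gal luminescence, detergent lysis, 60 min | Timing: 3 h attach, ≥90 h co-culture | Also added: Tulahuen C4 trypomastigotes, 5000/well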
CHOP inh: inhibitors of CHOP promoter induction, primary screen, cell-based, unfolded protein response, luciferase reporter; actives 3.8% (n = 220,000); CHO-K1 CHOP-promoter luciferase, tunicamycin-induced, 15-18 h; inhibition, % at 10 µM;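 active means compounds that reduced the stress-induced luciferase reporter signal by more than about 70% of percent inhibition, limit read from the data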;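 further: 0% = tunicamycin plus vehicle and 100% = wells without tunicamycin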
L major viab: Leishmania major promastigote growth inhibition, primary screen; Leishmania major promastigotes, resazurin fluorescence viability; inhibition, % at 10 µM; actives 9% (n = 200,000); in the data active means inhibition above about 50%;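 further: promastigotes grown with compound for 44 hours at 28 °C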
Dynein inh conf: dynein cargo transport inhibitors, GR-EGFP translocation, confirmation, imaging, high-content imaging, GR-EGFP cells; actives 69% (n = 1,000); 3617.4 GR-EGFP nuclear translocation imaging, dexamethasone-induced; AID 463116, 2010; calls only at 20 µM; shares compounds with Dynein cargo inh;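 active means inhibition of receptor movement into the nucleus at or above a set limit in both runs, with normal cell brightness and cell count; inconclusive means limit reached in only one run, brightness and count normal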;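 further: dexamethasone at 1 µM final in well for 30 min; nuclear minus cytoplasmic GR-EGFP mean intensity difference in channel 2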
CHOP inh conf: retest of CHOP induction inhibitors, confirmation, cell-based. shares compounds with CHOP inh. CHO-CHOP promoter luciferase reporter, tunicamycin-induced, luminescence. inhibition, % at 10 µM. actives 45% (n = 2,100). AID 504437, 2011;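 active means mean of three repeat readings of reporter signal inhibition above a set limit, cut at about 70% in these data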;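 further: 0% = tunicamycin plus vehicle and 100% = wells lacking tunicamycin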
CHOP UPR conf: activators of apoptotic CHOP UPR arm, confirmation, cell-based, CHO-CHOP luciferase reporter, single concentration; CHO-CHOP cells, CHOP-luciferase reporter luminescence; percent of tunicamycin response, DMSO as zero; shares compounds with UPR CHOP act; activation, % at 10 µM; actives 64% (n = 1,000); in the data active means activation above about 33%;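 further: 0% = DMSO wells and 100% = tunicamycin 10 µg/mL wells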
XBP1 UPR conf: IRE1-XBP1 UPR arm activators, confirmation, cell-based, CHO-XBP1 luciferase reporter, luminescence, single concentration; shares compounds with UPR XBP1 act; activation, % at 20 µM; actives 63% (n = 1,000);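 active means reporter signal at least 30% of the positive control's activation in two or more of four replicate wells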;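 further: plate controls were DMSO negative control for no effect and tunicamycin 10 µg/mL positive control for full effect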
* = called active by the depositor; i = inactive; ? = inconclusive; / = no result given; + = active, no number.

SMILES	UPR CHOP act	UPR XBP1 act	Dynein cargo inh	T cruzi repl	CHOP inh	L major viab	CHOP inh conf	others
CCN(CC)CCn1c(SCC(=O)Nc2ccc(F)cc2)nc2c(sc3ccccc32)c1=O	9	166*	-0.43	10	104*	12	90*	XBP1 UPR conf=228*
CCCN(C(=O)Cc1ccc(S(=O)(=O)N2CCOCC2)s1)c1c(N)n(Cc2ccccc2)c(=O)[nH]c1=O	2	-4	/	13	/	/	/
Cc1ccnc(N/C=C(\C#N)c2nc(-c3cccc(Br)c3)cs2)c1	3	91*	-12	13	44	-1	/	Dynein inh conf=+;XBP1 UPR conf=94*
CCN1CCN(Cc2c(O)ccc3c2O/C(=C\C=C\c2ccccc2)C3=O)CC1	154*	-2	-4.9*	8	-53	96*	/	Dynein inh conf=+;CHOP UPR conf=1
Cc1cc(N)ccc1NC(=O)CN1CCCC1	1	0	/	-13	/	/	/
CCCCNS(=O)(=O)c1ccc(NC(=O)c2cccs2)cc1	3	2	0.26	3	-1	3	/
COc1ccc(NC(=O)/C(C#N)=C/c2c(C)nn(-c3ccc(F)cc3)c2Cl)cc1OC	1	-1	-0.68	-3	0	7	/
Cc1nc(SCC(=O)Nc2ccccc2Cl)c2c(C)c(C)sc2n1	0	0	/	/	/	/	/
O=c1cc(C(Cl)(Cl)Cl)oc2c1ccc1ccccc12	47*	163*	-4*	69*	100*	98*	-10	Dynein inh conf=+;CHOP UPR conf=33*;XBP1 UPR conf=286*
N#Cc1cc([N+](=O)[O-])c(-n2nnc3ccccc32)c([N+](=O)[O-])c1	122*	-6	-1	-1	107*	-3	24	CHOP UPR conf=74*
Cn1c(Cl)cnc1C1CC(=O)c2cc(Cl)ccc2O1 (stereo unspecified)	23	77*	-5.9*	5	-37	100*	/	Dynein inh conf=?;XBP1 UPR conf=130*
CCCCNC(=O)c1ccc(Cn2c(=S)[nH]c3c([nH]c4ccc(OC)cc43)c2=O)cc1	2	41*	-0.63	-3	105*	-8	16	XBP1 UPR conf=64*
COC(=O)c1cc(Cl)c(NC(=O)C(C)C)cc1OC	3	-4	0.55	-9	-11	-5	/
O=C1ON=C(c2ccc(Cl)cc2)/C1=C/c1ccc(O)cc1	107*	-2	-5*	-12	-45	65*	/	Dynein inh conf=+;CHOP UPR conf=21
Cc1ccc(S(=O)(=O)N2CCCC(c3nc4c(nnn4Cc4ccc5c(c4)OCCO5)c(=O)[nH]3)C2)cc1 (stereo unspecified)	1	3	/	10	/	/	/
CCCn1c(=O)c(C(=O)N/N=C/c2ccccc2F)c(O)c2ccccc21	1	2	-0.77	-14	68	2	/
CC12CCC(=O)N1C(C(=O)Nc1ccc(SC(F)F)cc1)CS2 (stereo unspecified)	-1	-3	/	6	/	/	/
CN1CCN(C2=CC3=CC(=C(C#N)C#N)CCC3CC2)CC1 (stereo unspecified)	/	/	-3.8*	/	6	43	/	Dynein inh conf=i
CCN(CC)c1ccc2cc(-c3nc4ccccc4[nH]3)c(=O)oc2c1	22	45*	-5.2*	4	100*	37	41	Dynein inh conf=+;XBP1 UPR conf=21
Cc1ccc(NC(=O)c2ccc3nsnc3c2)c(C)c1	5	-4	/	-9	/	/	/
Cn1cc(/C=C/c2cc[n+](C)cc2)c2cc(Cl)ccc21	/	/	/	50	/	/	/
O=[N+]([O-])c1cc(S(=O)(=O)C(F)(F)F)ccc1Sc1nc2ccccc2[nH]1	43*	-9	-1.4	-9	108*	100*	124*	CHOP UPR conf=5
N=c1n(CC(=O)c2ccc([N+](=O)[O-])cc2)c2ccccc2n1Cc1ccc(Cl)cc1	35	165*	0.95	22	105*	100*	122*	XBP1 UPR conf=59*
COC(=O)c1cc([N+](=O)[O-])c(-n2ccnc2)c([N+](=O)[O-])c1	7	91*	-3.5*	-10	90*	37	/	Dynein inh conf=+;XBP1 UPR conf=187*
COc1cc(/C=C(/C#N)c2nc3ccccc3[nH]2)ccc1OCC(=O)Nc1ccccc1C(C)C	76*	-6	-0.36	15	108*	40	116*	CHOP UPR conf=64*
SMILES	UPR CHOP act	UPR XBP1 act	Dynein cargo inh	T cruzi repl	CHOP inh	L major viab	CHOP inh conf	others
CCOC(=O)Cc1c(C)nc2c(-c3cccc(Br)c3)cnn2c1C	1	3	-0.72	-12	38	-8	/
CCO[C@H]1OC(C(=O)N2CCN(Cc3ccc4c(c3)OCO4)CC2)=C[C@@H](c2cn(C(C)=O)c3ccccc23)[C@@H]1CCCO	0	-2	-0.17	7	48	47	/
CCOP(=O)(OCC)C1NC(=O)N(c2ccccc2)C1=O (stereo unspecified)	-1	-2	/	-7	/	/	/
COc1ccc(C(=O)NN2CCOCC2)cc1	2	-3	/	-24	/	/	/
COc1cc2c(cc1OC)CN(CCC(=O)c1ccc(Br)cc1)CC2	-2	-3	-4.1*	-1	-33	61*	/	Dynein inh conf=?
O=C(/C=C/Sc1ccccc1)c1ccccc1	79*	-3	-3.6*	24	50	59*	/	Dynein inh conf=+;CHOP UPR conf=99*
COc1ccc(-n2c(C)cc(C(=O)CCl)c2C)cc1	564*	42*	-3.8*	43	-121	101*	/	Dynein inh conf=+;CHOP UPR conf=417*;XBP1 UPR conf=31*
CCOC(=O)c1cc(S(=O)(=O)NCC2CCN(Cc3cccc(C)c3)CC2)cn1C	-2	-4	/	29	/	/	/
CCn1nc(C)cc1C(=O)Sc1cccc(Cl)c1	5	49*	-3.5*	10	-34	/	/	Dynein inh conf=+;XBP1 UPR conf=5
CCc1cc(S(=O)(=O)N2CCN(C(=O)c3ccco3)CC2)ccc1OC	3	-1	/	9	/	/	/
O=C(NCc1cccnc1)/C(=C\c1ccc(-c2ccc(Br)cc2)o1)S(=O)(=O)c1ccccc1	83*	-5	-4.6*	30	106*	100*	/	Dynein inh conf=+;CHOP UPR conf=52*
